Calls of active or inactive are those of the source.
Columns and labels:
[1] = molecular target: T1, Thermolysin (Bacillus thermoproteolyticus) (UniProt P00800); assay: Binding affinity to Bacillus thermoproteolyticus thermolysin using HEPES buffer by ITC
T1 sequence (whole entry): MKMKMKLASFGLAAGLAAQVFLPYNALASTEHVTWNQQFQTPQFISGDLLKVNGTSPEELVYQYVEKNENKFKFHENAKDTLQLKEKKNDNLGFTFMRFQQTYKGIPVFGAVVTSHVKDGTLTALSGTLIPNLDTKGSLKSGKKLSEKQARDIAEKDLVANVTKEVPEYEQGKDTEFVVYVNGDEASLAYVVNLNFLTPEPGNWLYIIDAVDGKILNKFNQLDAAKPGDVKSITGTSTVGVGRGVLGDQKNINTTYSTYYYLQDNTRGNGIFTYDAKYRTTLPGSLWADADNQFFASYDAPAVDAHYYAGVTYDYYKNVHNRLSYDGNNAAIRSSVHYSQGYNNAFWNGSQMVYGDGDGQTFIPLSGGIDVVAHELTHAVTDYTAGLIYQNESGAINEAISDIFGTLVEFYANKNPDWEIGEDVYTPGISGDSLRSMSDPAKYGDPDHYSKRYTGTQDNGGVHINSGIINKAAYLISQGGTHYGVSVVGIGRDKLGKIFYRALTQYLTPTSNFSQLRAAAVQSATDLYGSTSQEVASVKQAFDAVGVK
Method in brief: (§1)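 Freeze-dried thermolysin was dissolved just before each run in 20 mM buffer (HEPES, PIPES or sodium cacodylate, as in the line), 2 mM CaCl2 and 500 mM NaSCN, pH 7.5. ITC ran at 298 K with 10–15 injections, using either 250 μM protein with 3–3.5 mM ligand or 48 μM protein with 1 mM ligand. Ligand concentrations were corrected for qNMR purity. Each titration was run at least in duplicate.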

[2] = molecular target: T1, Thermolysin (Bacillus thermoproteolyticus); assay: Binding affinity to Bacillus thermoproteolyticus thermolysin using PIPES buffer by ITC; method in brief: as §1
[3] = molecular target: T1, Thermolysin (Bacillus thermoproteolyticus); assay: Binding affinity to Bacillus thermoproteolyticus thermolysin using cacodylate buffer by ITC; method in brief: as §1

Measured: Activity

CC(C)C[C@H](NP(=O)(O)CNC(=O)OCc1ccccc1)C(=O)N[C@@H](CN)C(=O)O
active: all assays above

CCNC(=O)[C@H](CC(C)C)NP(=O)(O)CNC(=O)OCc1ccccc1
active: all assays above

CCCNC(=O)[C@H](CC(C)C)NP(=O)(O)CNC(=O)OCc1ccccc1
active: all assays above

CC(C)C[C@H](NP(=O)(O)CNC(=O)OCc1ccccc1)C(=O)N[C@@H](CCCN)C(=O)O
active: all assays above

CCC[C@H](NC(=O)[C@H](CC(C)C)NP(=O)(O)CNC(=O)OCc1ccccc1)C(=O)O
active: all assays above

CC(C)C[C@H](NP(=O)(O)CNC(=O)OCc1ccccc1)C(=O)NCCCCN
active: all assays above

CC(C)C[C@H](NP(=O)(O)CNC(=O)OCc1ccccc1)C(=O)N[C@@H](CCN)C(=O)O
active: all assays above

CC(C)C[C@H](NP(=O)(O)CNC(=O)OCc1ccccc1)C(=O)NCCN
active: all assays above

CC[C@H](NC(=O)[C@H](CC(C)C)NP(=O)(O)CNC(=O)OCc1ccccc1)C(=O)O
active: all assays above

CC(C)C[C@H](NP(=O)(O)CNC(=O)OCc1ccccc1)C(=O)NCN
active: all assays above

CC(C)C[C@H](NP(=O)(O)CNC(=O)OCc1ccccc1)C(=O)N[C@@H](CCCCN)C(=O)O
active: all assays above

CC(C)C[C@H](NP(=O)(O)CNC(=O)OCc1ccccc1)C(=O)NCCCN
active: all assays above
